According to PMC7425103 (Drug Design, Development and Therapy, 2020):

Columns and labels:
Assay type in all cases: cell-based, human
[1] = system: Hep G2 (hepatocellular liver carcinoma) cell line; test: MTT anticancer; conditions: ratio of IC50 values vs reference CA-4
[2] = system: MCF-7 (breast cancer) cell line; test: MTT anticancer; conditions: ratio of IC50 values vs reference CA-4
Outline: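 ATCC MCF-7 cells were grown in DMEM with 10% FBS and penicillin/streptomycin. After trypsin detachment they were seeded at 1000–2000 cells/well and held 34 hours at 37°C in 5% CO2. Test compound was added at 0.1, 1, 10, 25 and 100 μM for 72 hours. Then 5% MTT was added for 2 h at 37°C, formazan was dissolved in isopropanol, and absorbance was read at 570 nm. Viability was expressed as % of control and IC50 derived by curve fitting.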

MCF-7 cell line [3] = test: Cell cycle analysis by DNA flow cytometry; conditions: MCF-7, at IC50
MCF-7 cell line [4] = test: Annexin V-FITC/PI staining apoptosis assay; conditions: MCF-7, at IC50, 24 hours
Outline: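 MCF-7 cells were seeded at 4 x 10^6/well and exposed to the test compound for 24 hours. Cells were washed three times with ice-cold PBS and resuspended in PBS. They were then stained with Annexin V-FITC and PI from a kit for 15 minutes at room temperature in the dark, and analysed by flow cytometry.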

COc1cc(/C=C/C(=O)c2ccc(NC(=O)c3ccccc3CN3C(=O)c4ccccc4C3=O)cc2)cc(OC)c1OC [Compound 7j, (E)-2-((1,3-Dioxoisoindolin-2-Yl)Methyl)-N-(4-(3-(3,4,5-Trimethoxyphenyl)Acryloyl)Phenyl)Benzamide]
fold anticancer activity relative to CA-4, Hep G2 [1]: 4.51 fold
fold anticancer activity relative to CA-4, MCF-7 [2]: 2.57 fold
apoptosis at preG1 phase, times higher than entinostat (MCF-7 cell line [3]): 1.04 times
cell accumulation percentage at G2/M phase, fold higher than CA-4 (MCF-7 cell line [3]): 1.05 fold
percentage of cells at G2/M, folds higher than entinostat (MCF-7 cell line [3]): 1.53 fold
cell necrosis, fold increase compared to untreated control (MCF-7 cell line [4]): 2.09 fold
early apoptotic cell population, fold more than untreated control (MCF-7 cell line [4]): 14.36 fold
late apoptotic cells population, folds increase vs untreated control (MCF-7 cell line [4]): 44.60 fold
